Assay results from ChEMBL document CHEMBL1144230, “Development of a second generation of inhibitors of microsomal prostaglandin E synthase 1 expression bearing the gamma-hydroxybutenolide scaffold” (Bioorg Med Chem, 2008).
Active and inactive are the calls of the source. No cut-off for these calls is given here.

Tests used:
Apis mellifera = experiment: Inhibition of bee venom group 3 sPLA2 at 10 uM
In short: (§1)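 Radiometric sPLA2 assay with membranes of E. coli CECT 101 labelled by growth with [3H]oleic acid, then autoclaved. Enzyme in Tris–HCl, 1 mM CaCl2, pH 7.5, preincubated 5 min at 37 °C with compound in ethanol (vehicle 1%), then 15 min with the labelled membranes. Released radioactivity counted. Percent inhibition versus vehicle control, mean ± SEM, n = 6.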

RAW264.7 [1] = experiment: Inhibition of LPS-stimulated PGE2 production in mouse RAW264.7 cells at 10 uM after 20 hrs by radioimmunoassay; assay type: functional; conditions: RAW264.7, 20 h
In short: (§2)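 Murine RAW 264.7 macrophages, 1.5 × 10⁶ cells/mL, given 1 µg/mL E. coli 0111:B4 LPS at 37 °C for 20 h with compound in ethanol (vehicle ethanol 1%). Supernatant PGE₂ measured by radioimmunoassay. Mean ± SEM, n = 6. IC₅₀ from at least four significant concentrations. ANOVA then Dunnett's t-test.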

RAW264.7 [2] = experiment: Inhibition of LPS-stimulated microsomal prostaglandin E synthase 1 expression in mouse RAW264.7 cells by Western blot; assay type: functional, cell-based
In short: (§3)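 Cells were RAW 264.7 at 1.5 × 10⁶ cells/mL, 18 h with LPS 1 µg/mL and compound at 1 or 10 µM; dexamethasone as reference. Lysis in HEPES pH 8.0 buffer with protease/phosphatase inhibitors, spin 10,000g 15 min 4 °C. COX-2 taken from total fraction, mPGES-1 from microsomal fraction. 50 µg protein per lane on SDS–15% PAGE, PVDF, polyclonal antibodies (COX-2 1/1000, mPGES-1 1/200). β-actin loading control. Bands expressed relative to LPS control. Two experiments.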

Naja naja = experiment: Inhibition of Naja naja venom group 1A sPLA2 at 10 uM; in short: as §1
RAW264.7 [3] = experiment: Inhibition of LPS-stimulated PGE2 production in mouse RAW264.7 cells after 20 hrs by radioimmunoassay; assay type: functional, cell-based; conditions: RAW264.7, 20 h; in short: as §2
RAW264.7 [4] = experiment: Cytotoxicity against mouse RAW264.7 cells at 10 uM after 20 hrs by MTT assay; assay type: cell-based; conditions: raw264.7, 20 h
In short: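 RAW 264.7 macrophages (1.5 × 10⁶ cells/mL) co-incubated with 1 µg/mL E. coli 0111:B4 LPS at 37 °C for 20 h, compound added in ethanol (ethanol alone as control). Viability read by mitochondrial reduction of MTT to formazan.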

Sus scrofa = organism: Sus scrofa; experiment: Inhibition of pig pancreas group 1B sPLA2 at 10 uM
In short: (§4)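 Compound tested at 10 µM in ethanol (vehicle 1%). Enzyme preincubated 5 min at 37 °C in Tris–HCl, 1 mM CaCl₂, pH 7.5, then incubated 15 min with [³H]oleate-labelled, autoclaved E. coli CECT 101 membranes. Released radioactivity counted. Percent inhibition versus vehicle control, mean ± SEM, n = 6. Enzymes: human recombinant synovial group IIA; porcine pancreatic group IB.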

[5] = target: T1, Phospholipase A2, membrane associated (Homo sapiens) (UniProt P14555); experiment: Inhibition of human synovial recombinant group 2A sPLA2 at 10 uM; in short: as §4
T1 sequence (whole entry): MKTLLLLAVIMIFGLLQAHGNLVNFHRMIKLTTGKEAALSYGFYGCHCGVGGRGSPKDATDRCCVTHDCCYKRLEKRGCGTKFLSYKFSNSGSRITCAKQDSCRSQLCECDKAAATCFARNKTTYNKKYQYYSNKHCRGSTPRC

RAW264.7 [6] = experiment: Inhibition of LPS-stimulated COX2 expression in mouse RAW264.7 cells by Western blot; assay type: functional, cell-based; in short: as §3
RAW264.7 [7] = experiment: Inhibition of LPS-stimulated COX2 expression in mouse RAW264.7 cells at 10 uM by Western blot; assay type: functional, cell-based; in short: as §3
RAW264.7 [8] = experiment: Inhibition of LPS-stimulated microsomal prostaglandin E synthase 1 expression at 10 uM in mouse RAW264.7 cells by Western blot; assay type: functional, cell-based; in short: as §3

Compound	inhibition (Apis mellifera) [%]	inhibition at 10 µM (RAW264.7 [1]) [%]	Activity (RAW264.7 [2])	inhibition (Naja naja) [%]	IC50 (RAW264.7 [3]) [µM]	Cytotoxicity (RAW264.7 [4]) [%]	inhibition (Sus scrofa) [%]	inhibition [5] [%]	Activity (RAW264.7 [6])	Activity (RAW264.7 [7])	Activity (RAW264.7 [8])
O=C1OC(O)C(c2ccc(-c3ccc(-c4ccccc4)cc3)cc2)=C1Br (stereo not drawn)	0	73.1	Dose-dependent effect	0	3.61	1.2	0	12.1	inactive		
O=C1OC(O)C(c2cccc(-c3ccc(Oc4ccccc4)cc3)c2)=C1Br (stereo not drawn)	5.3	51		5.8		0	0	2.4			
O=C1OC(O)C(c2csc3ccccc23)=C1Br (stereo not drawn)		72.2			1.8	0					
O=C1OC(O)C(c2cccc(-c3ccc(Oc4ccccc4)cc3)c2)=C1c1cccc(-c2ccc(Oc3ccccc3)cc2)c1 (stereo not drawn)	6	22.2		16.6		0	10.2	10.6			
C[C@@H]1C[C@H]2[C@@H]3CCC4=CC(=O)C=C[C@]4(C)[C@@]3(F)[C@@H](O)C[C@]2(C)[C@@]1(O)C(=O)CO										Active	Active
CCCCc1ccc(C2=C(c3ccc(-c4ccc(CCCC)cc4)cc3)C(O)OC2=O)cc1 (stereo not drawn)	2.8	58.7	Dose-dependent effect	2.6	4.59	0	0	4.4	inactive		
O=C1OC(O)C(c2cccc(-c3ccc4ccccc4c3)c2)=C1Br (stereo not drawn)	0	66.8		0		18.6	0	0			
O=C1OC(O)C(c2cccc(-c3csc4ccccc34)c2)=C1c1cccc(-c2csc3ccccc23)c1 (stereo not drawn)	4	69.2	Dose-dependent effect	3.6	3.23	4.1	8.3	2.4	inactive		
O=C1OC(O)C(c2cccc(-c3ccc4ccccc4c3)c2)=C1c1ccc2ccccc2c1 (stereo not drawn)	2.8	79.6	Dose-dependent effect	2	0.84	8.6	0	14.8	inactive		
CCCCc1ccc(-c2ccc(C3=C(Br)C(=O)OC3O)cc2)cc1 (stereo not drawn)	3.5	62.2	Dose-dependent effect	0	2.24	5.5	0	0	inactive		
CCc1c(CC(N)=O)c2cc(OCCCP(=O)(O)O)ccc2n1Cc1ccccc1	2.4			7.9			36.9	96.3			
O=C1OC(O)C(c2cccc(-c3csc4ccccc34)c2)=C1Br (stereo not drawn)	13.9	33.6		11.7		0	28.6	30			
